Experimental data taken from ChEMBL document CHEMBL1147256, “Antibacterial xanthones from the leaves of Garcinia nigrolineata” (2003).
Values after ≈ are worked out from the molar mass of the structure shown. Active and inactive are the calls of the source. The rule behind the calls is not given here.

These compounds were tested on Staphylococcus aureus (assay: Antibacterial activity against methicillin-resistant Staphylococcus aureus at 16 ug/mL after 18 hrs by agar microdilution method).
Type: functional, organism-based
In the case of `CC(C)=CCc1c(O)c(CC=C(C)C)c2oc3c(O)cccc3c(=O)c2c1O`, the Activity is reported as “Active”.

These compounds were tested on Staphylococcus aureus (assay: Antibacterial activity against methicillin-resistant Staphylococcus aureus after 18 hrs by agar microdilution method).
Type: functional
Summary of the method: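 MRSA clinical isolate from Songklanakarin Hospital. Compounds were dissolved in DMSO, serially 2-fold diluted and mixed 1:100 into melted Mueller-Hinton agar, giving final concentrations of 128 to 0.03 μg/mL. Inoculum was spotted onto the agar and incubated at 35 °C for 18 h. MIC was the lowest concentration with no visible growth. Vancomycin was the positive control; DMSO-agar was the growth control.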
`CC(C)=CCc1ccc(O)c2oc3cc4c(c(O)c3c(=O)c12)CCC(C)(C)O4` was tested, and the Activity was “inactive”.
For `CC(C)(O)CCc1c2c(c(O)c3c(=O)c4cccc(O)c4oc13)CCC(C)(C)O2`, the Activity was “inactive”.
`CC(C)(O)CCc1ccc(O)c2oc3cc4c(c(O)c3c(=O)c12)C=CC(C)(C)O4` was tested, and the Activity was “inactive”.
In the case of `COC(C)(C)CCc1ccc(O)c2oc3cc(O)c(CC=C(C)C)c(O)c3c(=O)c12`, the Activity is reported as “inactive”.
For `CC(C)=CCc1ccc(O)c2oc3cc4c(c(O)c3c(=O)c12)C=CC(C)(C)O4`, the Activity was “inactive”.
With `CCOC(C)(C)CCc1c(O)cc2oc3c(O)ccc(CCC(C)(C)O)c3c(=O)c2c1O` the Activity was “inactive”.
In the case of `CC(C)=CCC/C(C)=C/CCC1(C)C=Cc2c(cc(O)c3c(=O)c4cccc(O)c4oc23)O1` (configuration not stated), the Activity is reported as “inactive”.
In the case of `CC(C)(O)CCc1ccc(O)c2oc3cc4c(c(O)c3c(=O)c12)CCC(C)(C)O4`, the Activity is reported as “inactive”.
With `CC(C)=CCc1c2c(c3oc4c(O)cccc4c(=O)c3c1O)CCC(C)(C)O2` the Activity was “inactive”.
Work on `CC(C)=CCc1c(O)cc2oc3c(O)ccc(CCC(C)(C)O)c3c(=O)c2c1O` [NIGROLINEAXANTHONE N] yielded an MIC of 4 µg/mL (≈ 10 µM).

Each compound was assayed on Staphylococcus aureus (assay: Antibacterial activity against methicillin-resistant Staphylococcus aureus at 32 ug/mL after 18 hrs by agar microdilution method).
Type: functional, organism-based
In the case of `CC(C)=CCc1c2c(c3oc4c(O)cccc4c(=O)c3c1O)C=CC(C)(C)O2`, the Activity is reported as “Active”.
